From ChEMBL document CHEMBL1129475, “Water soluble inhibitors of topoisomerase I: quaternary salt derivatives of camptothecin” (J Med Chem, 1996)
In brackets after ≈: the same amount, converted by molar mass.

What was measured:
[1] = Solubility was measured in D2O using 1H NMR integration of the C-20 ethyl group against internal standard 1,4-dioxane; type: physicochemical
Outline: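 Compound equilibrated ≥30 min in D2O containing 1,4-dioxane (0.015 M standardized solution) as internal standard, then filtered. 300-MHz ¹H spectrum; the C-18 methyl triplet at 0.8–0.9 ppm was integrated against the dioxane signal at 3.75 ppm.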

Mus musculus [2] = test: Mean body weight loss for animals in all experimental conditions at dose 12 mg/Kg in HT-29 human colon xenograft infected mice; type: functional
Outline: (§1)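 Female nu/nu mice (18-24 g) carrying subcutaneous HT-29 flank tumors; N=6 per group. Compound given s.c. twice weekly for 5 weeks over a dose range including the highest dose found in naive mice. Caliper tumor volume = length×width²/2. T/B = tumor volume at end of treatment over initial volume. Body weight monitored; mean weight loss per group.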

Mus musculus [3] = test: Compound was tested for number of deaths of the animals at a dose of 12 mg/Kg in mice; type: ADME, organism-based; conditions: in vivo; outline: as §1
Mus musculus [4] = test: Compound was tested for number of deaths of the animals at a dose of 8 mg/Kg in mice; type: ADME, organism-based; conditions: in vivo; outline: as §1
Mus musculus [5] = test: Mean body weight loss for animals in all experimental conditions at dose 14 mg/Kg in HT-29 human colon xenograft infected mice; type: functional; outline: as §1
Mus musculus [6] = test: Efficacy against HT-29 human colon xenograft infected mice expressed as tumor growth ratio at dose 12 mg/Kg; type: functional; outline: as §1
Mus musculus [7] = test: Efficacy against HT-29 human colon xenograft infected mice expressed as tumor growth ratio at dose 14 mg/Kg; type: functional; outline: as §1
Mus musculus [8] = test: Efficacy against HT-29 human colon xenograft infected mice expressed as tumor growth ratio at dose 8 mg/Kg; type: functional; outline: as §1
SK-OV-3 = test: Human tumor cell cytotoxicity assay was performed using MTT (SK-OV3 cell line ); type: functional, cell-based
SK-VLB = test: Human tumor cell cytotoxicity assay was performed using MTT (SKVLB cell line ); type: functional, cell-based
Mus musculus [9] = test: Compound was tested for number of deaths of the animals at a dose of 14 mg/Kg in mice; type: ADME, organism-based; conditions: in vivo; outline: as §1
Mus musculus [10] = species on record: Mus musculus; test: Maximally tolerated dose that caused <=30% body weight loss in mice; type: functional
Outline: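 Highest single s.c. bolus dose in tumor-free nude mice causing ≤30% body weight loss.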

HT-29 = test: Human tumor cell cytotoxicity assay was performed using MTT (HT-29 cell line ); type: functional, cell-based
[11] = MDR ratio is defined as the quotient of SKVLB IC50/SKOV3 IC50; type: functional
Outline: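 Ratio of SKVLB IC50 to SKOV3 IC50, each from the 96 h MTT cytotoxicity assay with a four-parameter logistic fit.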

Mus musculus [12] = test: Delay in tumor growth in drug treated animals compared to controls at a dose of 80(mg/kg); type: functional
Outline: (§2)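 Tumor growth delay in nude mice with HT-29 xenografts, N=6. The dose from a single s.c. bolus in tumor-free mice was split into three s.c. portions given over one day. T/C = difference in days for tumors to reach 500% of initial volume, treated versus control.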

Mus musculus [13] = test: Mean body weight loss for animals in all experimental conditions at dose 8 mg/Kg in HT-29 human colon xenograft infected mice; type: functional; outline: as §1
Mus musculus [14] = test: Delay in tumor growth in drug treated animals compared to controls at a dose of 48(mg/kg); type: functional; outline: as §2
Mus musculus [15] = test: Delay in tumor growth in drug treated animals compared to controls at a dose of 100(mg/kg); type: functional; outline: as §2
Mus musculus [16] = test: Compound was tested for number of deaths of the animals at a dose of 5 mg/Kg in mice; type: ADME, organism-based; conditions: in vivo; outline: as §1
Mus musculus [17] = test: Mean body weight loss for animals in all experimental conditions at dose 9 mg/Kg in HT-29 human colon xenograft infected mice; type: functional
Outline: (§3)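 HT-29 subcutaneous xenografts in female nu/nu mice, N=6 per group. Subcutaneous dosing twice weekly for 5 weeks. Body weight was monitored and reported as mean percent loss per group. A loss of 30% or more was considered lethal.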

Mus musculus [18] = test: Compound was tested for number of deaths of the animals at a dose of 11 mg/Kg in mice; type: ADME, organism-based; conditions: in vivo; outline: as §1
Mus musculus [19] = test: Efficacy against HT-29 human colon xenograft infected mice expressed as tumor growth ratio at dose 5 mg/Kg; type: functional
Outline: (§4)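 Female nu/nu mice (18-24 g) bearing subcutaneous HT-29 flank tumours, N=6 per group. Dosed subcutaneously twice weekly for 5 weeks over a dose range that included the highest dose, which was set in naive mice. Caliper volume = length×width²/2. T/B = group mean tumour volume at end of treatment divided by initial mean volume.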

Mus musculus [20] = test: Mean body weight loss for animals in all experimental conditions at dose 5 mg/Kg in HT-29 human colon xenograft infected mice; type: functional; outline: as §3
Mus musculus [21] = test: Efficacy against HT-29 human colon xenograft infected mice expressed as tumor growth ratio at dose 7 mg/Kg; type: functional; outline: as §4
Mus musculus [22] = test: Compound was tested for number of deaths of the animals at a dose of 9 mg/Kg in mice; type: ADME, organism-based; conditions: in vivo; outline: as §1
Mus musculus [23] = test: Efficacy against HT-29 human colon xenograft infected mice expressed as tumor growth ratio at dose 9 mg/Kg; type: functional; outline: as §4
Mus musculus [24] = test: Efficacy against HT-29 human colon xenograft infected mice expressed as tumor growth ratio at dose 11 mg/Kg; type: functional; outline: as §4
Mus musculus [25] = test: Mean body weight loss for animals in all experimental conditions at dose 11 mg/Kg in HT-29 human colon xenograft infected mice; type: functional; outline: as §1
Mus musculus [26] = test: Compound was tested for number of deaths of the animals at a dose of 7 mg/Kg in mice; type: ADME, organism-based; conditions: in vivo; outline: as §1
Mus musculus [27] = test: Mean body weight loss for animals in all experimental conditions at dose 7 mg/Kg in HT-29 human colon xenograft infected mice; type: functional; outline: as §3
Mus musculus [28] = test: Delay in tumor growth in drug treated animals compared to controls at a dose of 54(mg/kg); type: functional
Mus musculus [29] = test: Mean body weight loss for animals in all experimental conditions at dose 10.5 mg/Kg in HT-29 human colon xenograft infected mice; type: functional; outline: as §1
Mus musculus [30] = test: Efficacy against HT-29 human colon xenograft infected mice expressed as tumor growth ratio at dose 10.5 mg/Kg; type: functional; outline: as §1
Mus musculus [31] = test: Mean body weight loss for animals in all experimental conditions at dose 9.5 mg/Kg in HT-29 human colon xenograft infected mice; type: functional; outline: as §1
Mus musculus [32] = test: Compound was tested for number of deaths of the animals at a dose of 10.5 mg/Kg in mice; type: ADME, organism-based; conditions: in vivo; outline: as §1
Mus musculus [33] = test: Compound was tested for number of deaths of the animals at a dose of 9.5 mg/Kg in mice; type: ADME, organism-based; conditions: in vivo; outline: as §1
Mus musculus [34] = test: Efficacy against HT-29 human colon xenograft infected mice expressed as tumor growth ratio at dose 9.5 mg/Kg; type: functional; outline: as §1

Compound | solubility [1] [µg/mL] | IC50 (SK-OV-3) [nM] | IC50 (SK-VLB) [nM] | MTD (Mus musculus [10]) [mg/kg] | IC50 (HT-29) [nM] | Ratio [11] | also measured
CC[C@@]1(O)C(=O)OCc2c1cc1n(c2=O)Cc2c-1nc1cc3c(cc1c2C[n+]1cccc(CO)c1)OCCO3 | 1200 |  |  |  |  |  | 
CC[C@@]1(O)C(=O)OCc2c1cc1n(c2=O)Cc2c-1nc1cc3c(cc1c2C[n+]1ccncc1)OCCO3 | 1400 | 11 | 870 | 100 | 16 | 80 | BW loss (Mus musculus [2]): 27%; Deaths (Mus musculus [3]): 0; Deaths (Mus musculus [4]): 0; BW loss (Mus musculus [5]): 13%; Efficacy (Mus musculus [6]): 0.7; Efficacy (Mus musculus [7]): 0.32; Efficacy (Mus musculus [8]): 2.1; Deaths (Mus musculus [9]): 0; T/C (Mus musculus [12]): 14 days; BW loss (Mus musculus [13]): 21%
CC[C@@]1(O)C(=O)OCc2c1cc1n(c2=O)Cc2c-1nc1cc3c(cc1c2Cn1ccnc1)OCCO3 | < 500 |  |  |  |  |  | 
CC[C@@]1(O)C(=O)OCc2c1cc1n(c2=O)Cc2c-1nc1cc3c(cc1c2Cn1cc[n+](C)c1)OCCO3 | 1300 |  |  |  |  |  | 
CC[C@@]1(O)C(=O)OCc2c1cc1n(c2=O)Cc2c-1nc1cc3c(cc1c2C[n+]1ccncc1)OCO3 | 1400 | 6 | 23 | 80 | 46 | 4 | T/C (Mus musculus [14]): 11 days
CC[C@@]1(O)C(=O)OCc2c1cc1n(c2=O)Cc2c-1nc1cc3c(cc1c2C[n+]1ccccc1)OCCO3 | 1800 | 85 | 84 |  | 84 | 1 | 
CC[C@@]1(O)C(=O)OCc2c1cc1n(c2=O)Cc2c-1nc1cc3c(cc1c2C[n+]1ccccn1)OCCO3 | 910 | 69 | 94 |  |  | 1 | 
CC[C@@]1(O)C(=O)OCc2c1cc1n(c2=O)Cc2c-1nc1cc3c(cc1c2C[n+]1cccc(CO)c1)OCO3 | > 4400 | 11 | 23 | >100 | 13 | 2 | T/C (Mus musculus [15]): 9 days
COc1cccc2c1C(=O)c1c(O)c3c(c(O)c1C2=O)C[C@@](O)(C(=O)CO)C[C@@H]3O[C@H]1C[C@H](N)[C@H](O)[C@H](C)O1 [DOXORUBICIN] | > 2000 |  |  |  |  | 160 | 
CC[C@@]1(O)C(=O)OCc2c1cc1n(c2=O)Cc2c-1nc1cc3c(cc1c2C[n+]1ccccc1)OCO3 | > 4500 | 74 | 72 | >100 | 70 | 1 | T/C (Mus musculus [15]): 4 days
CC[C@@]1(O)C(=O)OCc2c1cc1n(c2=O)Cc2cc3c(CN(C)C)c(O)ccc3nc2-1 [TOPOTECAN] | 2100 (≈ 4.98 mM) |  |  | 54 |  |  | Deaths (Mus musculus [16]): 0; BW loss (Mus musculus [17]): 17%; Deaths (Mus musculus [18]): 0; Efficacy (Mus musculus [19]): 8.6; BW loss (Mus musculus [20]): 15%; Efficacy (Mus musculus [21]): 7; Deaths (Mus musculus [22]): 2; Efficacy (Mus musculus [23]): 4.3; Efficacy (Mus musculus [24]): 2.9; BW loss (Mus musculus [25]): 23%; Deaths (Mus musculus [26]): 0; BW loss (Mus musculus [27]): 11%; T/C (Mus musculus [28]): 10 days
CC[C@@]1(O)C(=O)OCc2c1cc1n(c2=O)Cc2c-1nc1cc3c(cc1c2C[n+]1ccc(CO)cc1)OCCO3 | 1100 |  |  |  |  |  | 
CC[C@@]1(O)C(=O)OCc2c1cc1n(c2=O)Cc2c-1nc1cc3c(cc1c2Cn1cc[n+](C)c1)OCO3 | > 3500 | 110 | 1000 | 100 | 75 | 9 | BW loss (Mus musculus [29]): 12%; Efficacy (Mus musculus [30]): 3.84; BW loss (Mus musculus [31]): 4%; Deaths (Mus musculus [18]): 0; Deaths (Mus musculus [32]): 0; Deaths (Mus musculus [33]): 0; T/C (Mus musculus [15]): 14 days; Efficacy (Mus musculus [24]): 2.85; BW loss (Mus musculus [25]): 16%; Efficacy (Mus musculus [34]): 6.74
CC[C@@]1(O)C(=O)OCc2c1cc1n(c2=O)Cc2c-1nc1cc3c(cc1c2C[n+]1ccccn1)OCO3 | > 3100 | 83 | 130 |  |  | 2 | 
CC[C@@]1(O)C(=O)OCc2c1cc1n(c2=O)Cc2c-1nc1cc3c(cc1c2Cn1ccnc1)OCO3 | < 500 |  |  |  |  |  | 
